Experiments:
BXPC-3 [1] = test: Induction of cell cycle arrest in human BXPC-3 cells assessed as accumulation at G2 phase at 2.5 uM incubated for 48 hrs by PI/RNase staining based flow cytometry (reference value: 8.15 %); type: functional
BXPC-3 [2] = test: Induction of apoptosis in human BXPC-3 cells assessed as viable cells at 8 uM incubated for 48 hrs by Annexin V-FITC/PI staining based flow cytometry (reference value: 91.5 %); type: functional; conditions: read-out: Activity
BXPC-3 [3] = test: Induction of apoptosis in human BXPC-3 cells assessed as necrotic cells at 8 uM incubated for 48 hrs by Annexin V-FITC/PI staining based flow cytometry (reference value: 0.71 %); type: functional
[4] = Toxicity in BALB/c nude mouse xenografted with human BxPC-3 cells assessed as cellular edema in spleen at 5 to 15 mg/kg, ip qd for 21 days by H and E staining based analysis; conditions: in vivo, 504 h
BXPC-3 [5] = test: Inhibition of cell migration in human BXPC-3 cells incubated for 48 hrs by crystal violet staining based transwell assay; type: functional; conditions: dose 2.5-10 µM
Outline: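 Cells at 1.5×10^5 cells/mL in serum-free medium containing drug were added to the upper Transwell chamber (200 μL), with medium containing 10% FBS below. After 48 h, non-migrated cells were swabbed off. Inserts were fixed in 4% paraformaldehyde for 15-20 min and stained with 0.5% crystal violet. Cells were counted in four random fields at 100×; n = 3.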

BXPC-3 [6] = test: Induction of apoptosis in human BXPC-3 cells assessed as early apoptotic cells at 10 uM incubated for 48 hrs by Annexin V-FITC/PI staining based flow cytometry (reference value: 1.11 %); type: functional
[7] = Toxicity in BALB/c nude mouse xenografted with human BxPC-3 cells assessed as inflammatory infiltration in spleen at 5 to 15 mg/kg, ip qd for 21 days by H and E staining based analysis; conditions: in vivo, 504 h
PANC-1 [8] = test: Inhibition of Hh signaling pathway in human PANC-1 cells assessed as reduction in Gli1 level incubated for 48 hrs by Western blot analysis; type: cell-based; conditions: dose 2.5-10 µM
Outline: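 Cells were treated in 6-well plates for 48 h, lysed by sonication in RIPA with PMSF, and quantified by BCA. 20-30 μg protein was run on 6-12% gradient SDS-PAGE and transferred to PVDF. Membranes were blocked 2 h at room temperature, probed with anti-Gli1 overnight at 4 °C and secondary 1.5 h at room temperature, then developed by ECL. Densitometry was normalised to β-actin; three separate experiments.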

PANC-1 [9] = test: Induction of apoptosis in human PANC-1 cells assessed as viable cells at 8 uM incubated for 48 hrs by Annexin V-FITC/PI staining based flow cytometry (reference value: 93.2 %); type: functional; conditions: read-out: Activity

Structure (SMILES): CN(C)Cc1ccc(NC(=O)c2ccc(Nc3nccc(-c4cccnc4)n3)cc2)cc1
- Activity (BXPC-3 [1]): 11.3%
- viability at 8 µM (BXPC-3 [2]): 82.5%
- Activity (BXPC-3 [3]): 2.47%
- Activity [4]: Non-toxic
- inhibition (BXPC-3 [5]): Dose-dependent-effect
- Activity (BXPC-3 [6]): 1.86%
- Activity [7]: Non-toxic
- inhibition (PANC-1 [8]): Dose-dependent-effect
- viability at 8 µM (PANC-1 [9]): 85.9%

Source: ChEMBL document CHEMBL6092204, “Synthesis of pyridyl pyrimidine hedgehog signaling pathway inhibitors and their antitumor activity in human pancreatic cancer” (Eur J Med Chem, 2024)
